≈ marks a conversion by molar mass, not a printed value. Calls of active or inactive are those of the source. No cut-off for these calls is given here.
What was measured:
[1] = test system: Acinetobacter baumannii; experiment: Antibacterial activity against Acinetobacter baumannii ATCC 17978 after 16 hrs by broth microdilution assay; format: organism-based
[2] = test system: Acinetobacter baumannii; experiment: Antibacterial activity against Acinetobacter baumannii isolate 5075 after 16 hrs by broth microdilution assay; format: organism-based
[3] = test system: Klebsiella pneumoniae; experiment: Antibacterial activity against Klebsiella pneumoniae ATCC 2146 expressing NDM1 gene after 16 hrs by broth microdilution assay; format: organism-based
[4] = test system: Acinetobacter baumannii; experiment: Antibacterial activity against Acinetobacter baumannii ATCC 17978 expressing mcr1 gene after 16 hrs by broth microdilution assay; format: organism-based; conditions: in vitro
[5] = test system: Klebsiella pneumoniae; experiment: Antibacterial activity against Klebsiella pneumoniae isolate C3 after 16 hrs by broth microdilution assay
[6] = test system: Acinetobacter baumannii; experiment: Antibacterial activity against Acinetobacter baumannii ATCC 19606 after 16 hrs by broth microdilution assay; format: organism-based, ATCC 19606 = CIP 70.34 = JCM 6841
[7] = test system: Staphylococcus aureus; experiment: Antibacterial activity against methicillin-resistant Staphylococcus aureus ATCC 43300 after 16 hrs by broth microdilution assay; format: functional; conditions: for MIC: ATCC 43300, 16 h
[8] = test system: Klebsiella pneumoniae; experiment: Antibacterial activity against Klebsiella pneumoniae isolate B9 after 16 hrs by broth microdilution assay; conditions: in vivo
[9] = test system: Escherichia coli; experiment: Antibacterial activity against Escherichia coli ATCC 25922 after 16 hrs by broth microdilution assay; format: organism-based
[10] = test system: Acinetobacter baumannii; experiment: Antibacterial activity against Acinetobacter baumannii isolate 3941 after 16 hrs by broth microdilution assay; format: organism-based
[11] = test system: Escherichia coli; experiment: Antibacterial activity against Escherichia coli ATCC 25922 expressing mcr1 gene after 16 hrs by broth microdilution assay; format: organism-based; conditions: in vitro
[12] = test system: Acinetobacter baumannii; experiment: Antibacterial activity against Acinetobacter baumannii isolate 4106 after 16 hrs by broth microdilution assay; format: organism-based
[13] = test system: Staphylococcus aureus; experiment: Inhibition of biofilm formation in methicillin-resistant Staphylococcus aureus ATCC 43300 after 24 hrs by crystal violet staining based method; format: functional, organism-based; conditions: for IC50: ATCC 43300, 24 h
Summary of the method: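 Read-out is the IC50, taken as the compound concentration that inhibits 50% of MRSA 43300 biofilm formation.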

[14] = test system: Acinetobacter baumannii; experiment: Potentiation of colistin-induced antimicrobial activity against Acinetobacter baumannii isolate 4106 after 16 hrs in presence of 0.01% triton X-100 by broth microdilution assay; format: functional, organism-based
[15] = test system: Klebsiella pneumoniae; experiment: Potentiation of colistin-induced antimicrobial activity against Klebsiella pneumoniae isolate B9 after 16 hrs in presence of 0.01% triton X-100 by broth microdilution assay; format: functional, organism-based
[16] = test system: Acinetobacter baumannii; experiment: Potentiation of colistin-induced antimicrobial activity against Acinetobacter baumannii ATCC 19606 assessed as fold reduction in colistin MIC after 16 hrs by broth microdilution assay; format: functional, ATCC 19606 = CIP 70.34 = JCM 6841
Summary of the method: (§1)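 Analogue at a fixed 60 μM unless otherwise noted, combined with colistin against the Gram-negative strain. Potentiation is read as the fold reduction in colistin MIC relative to colistin alone. A. baumannii 3941/4106 and K. pneumoniae C3/B9 are primary clinical isolates with genomically encoded colistin resistance.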

[17] = test system: Escherichia coli; experiment: Potentiation of colistin-induced antimicrobial activity against Escherichia coli ATCC 25922 assessed as fold reduction in colistin MIC after 16 hrs by broth microdilution assay; format: functional; summary of the method: as §1
[18] = test system: Acinetobacter baumannii; experiment: Potentiation of colistin-induced antimicrobial activity against Acinetobacter baumannii ATCC 17978 assessed as fold reduction in colistin MIC after 16 hrs by broth microdilution assay; format: functional; summary of the method: as §1
[19] = test system: Staphylococcus aureus; experiment: Antibiofilm activity against methicillin-resistant Staphylococcus aureus ATCC 43300 assessed induction of dispersion of preformed biofilm after 24 hrs by crystal violet staining based method; format: functional, organism-based; conditions: ATCC 43300, 24 h
[20] = test system: Staphylococcus aureus; experiment: Potentiation of vancomycin-induced antibacterial activity against methicillin-resistant Staphylococcus aureus ATCC 43300 assessed as dispersion of preformed biofilm after 24 hrs by crystal violet staining based method; format: functional, organism-based; conditions: ATCC 43300, 24 h

Structure (SMILES)	MIC [1] [µM]	MIC [2] [µM]	MIC [3] [µM]	MIC [4] [µM]	MIC [5] [µM]	MIC [6] [µM]	MIC [8] [µM]	MIC [9] [µM]	MIC [10] [µM]	MIC [11] [µM]	MIC [12] [µM]	IC50 [13] [µM]	also measured
CCn1cc(-c2ccnc(N)n2)c2cc(Br)ccc21.Cl	> 200	> 200	> 200	> 200	> 200	> 200	> 200	> 200	> 200	> 200	> 200	66.2	MIC [7]: 200 µM
Cl.Cn1cc(-c2ccnc(N)n2)c2ccc(Br)cc21	> 200	> 200	> 200	> 200	> 200	> 200	> 200	> 200	> 200	> 200	> 200	59.6	MIC [7]: 200 µM
CCCCn1cc(-c2ccnc(N)n2)c2ccc(Br)cc21.Cl	> 200	> 200	> 200	> 200	> 200	> 200	> 200	> 200	> 200	> 200	> 200	> 100	–
Cl.Nc1nccc(-c2c[nH]c3ccc(I)cc23)n1	> 200	> 200	> 200	> 200	> 200	> 200	> 200	> 200	> 200	> 200	> 200	49.3	MIC [7]: 200 µM
Cl.Nc1nccc(-c2c[nH]c3ccc(F)cc23)n1	> 200	> 200	> 200	> 200	> 200	> 200	> 200	> 200	> 200	> 200	> 200	> 100	–
Cl.Nc1nccc(-c2cn(Cc3ccccc3)c3ccc(Br)cc23)n1	> 200	> 200	> 200	> 200	> 200	> 200	> 200	> 200	> 200	> 200	> 200	–	–
CCCCCn1cc(-c2ccnc(N)n2)c2cc(Br)ccc21.Cl	> 200	> 200	> 200	> 200	> 200	> 200	> 200	> 200	> 200	> 200	> 200	> 100	–
Cl.Nc1nccc(-c2c[nH]c3ccc(Cl)cc23)n1	> 200	> 200	> 200	> 200	> 200	> 200	> 200	> 200	> 200	> 200	> 200	–	Activity [13]: inactive
Cc1ccc(S(=O)(=O)n2cc(C(=O)/C=C/N(C)C)c3ccc(F)cc32)cc1	–	–	–	–	–	–	–	–	–	–	–	–	Activity [13]: Active
Cl.Cn1cc(-c2ccnc(N)n2)c2cc(Br)ccc21	> 200	> 200	> 200	> 200	> 200	> 200	> 200	> 200	> 200	> 200	> 200	> 100	–
Nc1nccc(-c2c[nH]c3cccc(Br)c23)n1	–	–	–	–	–	–	–	–	–	–	–	> 100	–
Cc1ccc(S(=O)(=O)n2cc(C(=O)/C=C/N(C)C)c3ccc(I)cc32)cc1	–	–	–	–	–	–	–	–	–	–	–	–	Activity [13]: Active
CCn1cc(-c2ccnc(N)n2)c2ccc(Br)cc21.Cl	> 200	> 200	> 200	> 200	> 200	> 200	> 200	> 200	> 200	> 200	> 200	64	MIC [7]: 200 µM
Nc1nccc(-c2c[nH]c3ccccc23)n1	–	–	–	–	–	–	–	–	–	–	–	> 100	Activity [14]: inactive; Activity [7]: inactive; Activity [15]: inactive
Cc1ccc2[nH]cc(-c3ccnc(N)n3)c2c1.Cl	> 200	> 200	> 200	> 200	> 200	> 200	> 200	> 200	> 200	> 200	> 200	> 100	Activity [14]: inactive; Activity [7]: inactive; Activity [15]: inactive
CCNc1nccc(-c2cn(C)c3cc(Br)ccc23)n1.Cl	> 200	> 200	> 200	> 200	> 200	> 200	> 200	> 200	> 200	> 200	> 200	–	Activity [13]: inactive
CCCn1cc(-c2ccnc(N)n2)c2ccc(I)cc21.Cl	> 200	> 200	> 200	> 200	> 200	> 200	> 200	> 200	> 200	> 200	> 200	–	Activity [13]: inactive
CC(C)Cn1cc(-c2ccnc(N)n2)c2cc(Br)ccc21.Cl	> 200	> 200	> 200	> 200	> 200	> 200	> 200	> 200	> 200	> 200	> 200	> 100	fold change (FC) [16]: 16; fold change (FC) [17]: 16; fold change (FC) [18]: 16
CC(C)Cn1cc(-c2ccnc(N)n2)c2ccc(Br)cc21.Cl	> 200	> 200	> 200	> 200	> 200	> 200	> 200	> 200	> 200	> 200	> 200	> 100	–
Cl.Nc1nccc(-c2c[nH]c3cc(F)ccc23)n1	> 200	> 200	> 200	> 200	> 200	> 200	> 200	> 200	> 200	> 200	> 200	> 100	–
Nc1nccc(-c2c[nH]c3c(Br)cccc23)n1	–	–	–	–	–	–	–	–	–	–	–	99.8	–
Cl.Nc1nccc(-c2c[nH]c3cc(I)ccc23)n1	> 200	> 200	> 200	> 200	> 200	> 200	> 200	> 200	> 200	> 200	> 200	42.5	MIC [7]: > 200 µM
Nc1nccc(-c2c[nH]c3ccc(Br)cc23)n1	–	–	–	–	–	–	–	–	–	–	–	17.9	MIC [7]: 200 µM (≈ 57.8 µg/mL); EC50 [19]: 138 µM; EC50 [20]: 92.1 µM

From ChEMBL document CHEMBL4196121, “Meridianin D Analogues Display Antibiofilm Activity against MRSA and Increase Colistin Efficacy in Gram-Negative Bacteria” (ACS Med Chem Lett, 2018)
